What all share (format): functional
Test [1] concerns Klebsiella aerogenes. Description: The compound was tested for its antimicrobial activity against Enterobacter aerogenes ATCC 13048 (Ea) strain. An outline of the steps:
(§1)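 MIC by twofold serial agar dilution in brain-heart infusion agar.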

The test system of test [2] is Escherichia coli. Put plainly: The compound was tested for inhibition constant against DNA gyrase isolated from Escherichia coli.
In test [3] the test system is Escherichia coli. Put plainly: (§2) The compound was tested for its antimicrobial activity against Escherichia coli juhl (Ec) strain. The procedure, abridged:
(§3)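 MICs were determined by twofold agar dilution on brain-heart infusion agar.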

Test [4] has as its system Klebsiella pneumoniae. Put plainly: The compound was tested for its antimicrobial activity against Klebsiella pneumoniae 8045 (Kp) strain. The procedure, abridged: as §3
Test [5] relates to Micrococcus luteus. Description: The compound was tested for inhibition constant against DNA gyrase isolated from micrococcus luteus.
The test system of test [6] is Pseudomonas aeruginosa. Description: The compound was tested evaluated for its antimicrobial activity against Pseudomonas aeruginosa ( Pa(K)) strain. An outline of the steps: as §3
Test [7] concerns Pseudomonas aeruginosa. Description: The compound was tested evaluated for its antimicrobial activity against Pseudomonas aeruginosa A5007 (Pa(5)) strain. An outline of the steps: as §3
Test [8] deals with Streptococcus pyogenes. Put plainly: The compound was tested for its antimicrobial activity against Streptococcus pyogenes 930 (Sp) strain. The procedure, abridged:
as §3

Test [9] has as its system Staphylococcus aureus. Put plainly: The compound was tested for its antimicrobial activity against Staphylococcus aureus CMX 68613 (Sa) strain. The procedure, abridged: as §1
The test system of test [10] is Enterococcus faecium. Put plainly: The compound was tested for its antimicrobial activity against Streptococcus faecium ATCC 8043 (Sf) strain. An outline of the steps:
as §3

For test [11], the system named is Staphylococcus epidermidis. Put plainly: (§4) The compound was tested for its antimicrobial activity against Staphylococcus epidermidis 3519 (Se) strain. An outline of the steps:
as §1

The subject of test [12] is Staphylococcus aureus. Description: The compound was tested for its antimicrobial activity against Staphylococcus aureus ATCC 6538P (Sa(A)) strain. An outline of the steps: as §3
The test system of test [13] is Acinetobacter. Description: The compound was tested for its antimicrobial activity against Acinetobacter sp. CMX 669 (A) strain. The procedure, abridged:
as §3

The test system of test [14] is Micrococcus luteus. Put plainly: The compound was tested for its antimicrobial activity against Micrococcus luteus (MI) strain. An outline of the steps:
as §3

Test [15] deals with Escherichia coli. Described as §2. An outline of the steps:
as §1
This is another data set of the same source.

In test [16] the test system is Staphylococcus epidermidis. Put plainly: The compound was tested for its antimicrobial activity against Staphylococcus epidermidis 3519 (Se) strain. The procedure, abridged:
as §1

The test system of test [17] is Streptococcus pyogenes. Put plainly: The compound was tested for its antimicrobial activity against Streptococcus pyogenes 930 (Sp) strain. An outline of the steps: as §1
Test [18] deals with Enterococcus faecium. Description: The compound was tested for its antimicrobial activity against Streptococcus faecium ATCC 8043 (Sf) strain. An outline of the steps: as §1
In test [19] the test system is Acinetobacter. Put plainly: The compound was tested for its antimicrobial activity against Acinetobacter sp. CMX 669 (A) strain. An outline of the steps:
as §1

The test system of test [20] is Pseudomonas aeruginosa. Put plainly: The compound was tested evaluated for its antimicrobial activity against Pseudomonas aeruginosa ( Pa(K)) strain. The procedure, abridged: as §1
Test [21] relates to Escherichia coli. Description: The compound was tested for its antimicrobial activity against Escherichia coli juhl (Ec) strain. The procedure, abridged: as §3
Test [22] deals with Klebsiella pneumoniae. Put plainly: microbe, parasite or virus in culture.
The test system of test [23] is Staphylococcus aureus. Description: The compound was tested for its antimicrobial activity against Staphylococcus aureus CMX 68613 (Sa) strain. The procedure, abridged:
as §3

Test [24] deals with Klebsiella aerogenes. Put plainly: The compound was tested for its antimicrobial activity against Enterobacter aerogenes ATCC 13048 (Ea) strain. An outline of the steps:
as §3

Test [25] has as its system Pseudomonas aeruginosa. Description: The compound was tested evaluated for its antimicrobial activity against Pseudomonas aeruginosa A5007 (Pa(5)) strain. The procedure, abridged: as §1
In test [26] the test system is Staphylococcus epidermidis. Described as §4. The procedure, abridged:
as §3
This is another data set of the same source.

The mark [27] stands for this setting: Pseudomonas aeruginosa, read-out: MIC.
Setting [28] is: Streptococcus pyogenes, read-out: MIC.
[29] abbreviates: Enterococcus faecium, ATCC 8043, read-out: MIC.
[30] abbreviates: Staphylococcus aureus, ATCC 6538P, read-out: MIC.
Where [31] appears, read: Escherichia coli, read-out: MIC.
The mark [32] stands for this setting: Staphylococcus aureus, read-out: MIC.
The mark [33] stands for this setting: Klebsiella aerogenes, ATCC 13048, read-out: MIC.

Values after ≈ are worked out from the molar mass of the structure shown.

Experimental findings from ChEMBL document CHEMBL1123248, “Chiral DNA gyrase inhibitors. 1. Synthesis and antimicrobial activity of the enantiomers of 6-fluoro-7-(1-piperazinyl)-1-(2'-trans-phenyl-1'-cyclopropyl)-1, 4-dihydro-4-oxoquinoline-3-carboxylic acid” (1986) are described below.

By Ki is commonly meant the equilibrium dissociation constant of an inhibitor or competing ligand from its target.

For the compound `O=C(O)c1cn(C2C[C@@H]2c2ccccc2)c2cc(N3CCNCC3)c(F)cc2c1=O` (stereo partly specified), the MIC against Klebsiella aerogenes [1] was 12.5 µg/mL (≈ 30.7 µM); against Escherichia coli [3] it was 12.5 µg/mL (≈ 30.7 µM); in the test on Klebsiella pneumoniae [4] it was 3.1 µg/mL (≈ 7.61 µM); in the test with Pseudomonas aeruginosa [6] (setting [27]) it was 100 µg/mL (≈ 245 µM); against Pseudomonas aeruginosa [7], greater than 50 µg/mL; with Streptococcus pyogenes [8] (setting [28]), 0.78 µg/mL (≈ 1.91 µM). The MIC against Staphylococcus aureus [9] stood at 0.78 µg/mL (≈ 1.91 µM); in the test on Enterococcus faecium [10] (setting [29]), 1.56 µg/mL (≈ 3.83 µM); in test [11], 1.56 µg/mL (≈ 3.83 µM); with Staphylococcus aureus [12] (setting [30]), 0.78 µg/mL (≈ 1.91 µM); against Acinetobacter [13], 6.2 µg/mL (≈ 15.2 µM); against Micrococcus luteus [14] it was 0.39 µg/mL (≈ 0.957 µM). In addition, the values for the inhibition constant (Ki) in the test on Escherichia coli [2] (Escherichia coli) and in the test on Micrococcus luteus [5] (Micrococcus luteus) were 12.1 µg/mL (≈ 29.7 µM) and 9.6 µg/mL (≈ 23.6 µM), respectively.

As for `O=C(O)c1cn(-c2ccccc2)c2cc(N3CCNCC3)c(F)cc2c1=O`, the MIC against Escherichia coli [15] was determined as 0.2 µg/mL (≈ 0.544 µM); in the test on Klebsiella aerogenes [1], 0.39 µg/mL (≈ 1.06 µM); against Pseudomonas aeruginosa [7] it was 0.78 µg/mL (≈ 2.12 µM); in [16], 1.56 µg/mL (≈ 4.25 µM); in the test on Streptococcus pyogenes [17] it was 1.56 µg/mL (≈ 4.25 µM); in the test on Staphylococcus aureus [9], 0.39 µg/mL (≈ 1.06 µM). Further, the MIC is 12.5 µg/mL (≈ 34 µM) against Enterococcus faecium [18], 0.78 µg/mL (≈ 2.12 µM) in the test with Acinetobacter [19], 1.56 µg/mL (≈ 4.25 µM) with Pseudomonas aeruginosa [20] and 0.39 µg/mL (≈ 1.06 µM) in the test with Staphylococcus aureus [12] (setting [30]).

For the compound `O=C(O)c1cn(C2C[C@H]2c2ccccc2)c2cc(N3CCNCC3)c(F)cc2c1=O` (stereo in doubt; 5), the MIC is 50 µg/mL (≈ 123 µM) in the test with Escherichia coli [21] (setting [31]); 12.5 µg/mL (≈ 30.7 µM) with Klebsiella pneumoniae [22]; 100 µg/mL (≈ 245 µM) against Pseudomonas aeruginosa [6]; 100 µg/mL (≈ 245 µM) in the test on Pseudomonas aeruginosa [6] (setting [27]); greater than 100 µg/mL with Pseudomonas aeruginosa [7]; 3.1 µg/mL (≈ 7.61 µM) in [16]. Moreover, the MIC worked out at 3.1 µg/mL (≈ 7.61 µM) with Streptococcus pyogenes [8] (setting [28]); 3.1 µg/mL (≈ 7.61 µM) in the test with Staphylococcus aureus [23] (setting [32]); 6.2 µg/mL (≈ 15.2 µM) in the test with Enterococcus faecium [10] (setting [29]); 3.1 µg/mL (≈ 7.61 µM) in the test on Staphylococcus aureus [12] (setting [30]); 50 µg/mL (≈ 123 µM) in the test with Klebsiella aerogenes [24] (setting [33]); 100 µg/mL (≈ 245 µM) in the test with Acinetobacter [13]. Further, the figures for the inhibitory constant (Ki) with Escherichia coli [2] (Escherichia coli) and in the test on Micrococcus luteus [5] were 14.2 µg/mL (≈ 34.9 µM) and 38 µg/mL (≈ 93.3 µM), respectively.

With `O=C(O)c1cn(C2C[C@H]2c2ccccc2)c2cc(N3CCNCC3)c(F)cc2c1=O` (stereo in doubt; 14), the MIC was 25 µg/mL (≈ 61.4 µM) against Escherichia coli [21]; 6.2 µg/mL (≈ 15.2 µM) in the test on Klebsiella pneumoniae [4]; greater than 100 µg/mL against Pseudomonas aeruginosa [25]; 1.56 µg/mL (≈ 3.83 µM) in test [26]; 1.56 µg/mL (≈ 3.83 µM) against Streptococcus pyogenes [8]; 1.56 µg/mL (≈ 3.83 µM) against Staphylococcus aureus [23]. The MIC came to 3.1 µg/mL (≈ 7.61 µM) against Enterococcus faecium [10]; 1.56 µg/mL (≈ 3.83 µM) in the test with Staphylococcus aureus [12]; 50 µg/mL (≈ 123 µM) against Klebsiella aerogenes [24]; 25 µg/mL (≈ 61.4 µM) in the test on Acinetobacter [13]; 0.39 µg/mL (≈ 0.957 µM) with Micrococcus luteus [14]. Moreover, the Ki was found to be 15.2 µg/mL (≈ 37.3 µM) with Escherichia coli [2] and 13.7 µg/mL (≈ 33.6 µM) in the test on Micrococcus luteus [5].

Regarding `O=C(O)c1cn(C2CC2)c2cc(N3CCNCC3)c(F)cc2c1=O` [CIPROFLOXACIN], the Ki is 0.9 µg/mL (≈ 2.72 µM) in the test with Escherichia coli [2] (Escherichia coli) and 38 µg/mL (≈ 115 µM) in the test on Micrococcus luteus [5] (Micrococcus luteus). Further, the MIC in the test on Pseudomonas aeruginosa [6] (setting [27]) is 0.05 µg/mL (≈ 0.151 µM); in the test with Pseudomonas aeruginosa [25], 0.1 µg/mL (≈ 0.302 µM); in test [26], 0.2 µg/mL (≈ 0.604 µM); in the test with Streptococcus pyogenes [8] (setting [28]), 0.39 µg/mL (≈ 1.18 µM); in the test on Staphylococcus aureus [23] (setting [32]) it was 0.2 µg/mL (≈ 0.604 µM); with Enterococcus faecium [10] (setting [29]), 0.39 µg/mL (≈ 1.18 µM). Further, the MIC in the test with Staphylococcus aureus [12] (setting [30]) was determined as 0.2 µg/mL (≈ 0.604 µM); in the test on Klebsiella aerogenes [24] (setting [33]), 0.05 µg/mL (≈ 0.151 µM); against Acinetobacter [13], 3.1 µg/mL (≈ 9.36 µM); with Micrococcus luteus [14] it was 1.56 µg/mL (≈ 4.71 µM).

For `CCn1cc(C(=O)O)c(=O)c2cc(F)c(N3CCNCC3)cc21` [NORFLOXACIN], the MIC turned out to be 0.1 µg/mL (≈ 0.313 µM) with Escherichia coli [21] (setting [31]); 0.2 µg/mL (≈ 0.626 µM) against Klebsiella aerogenes [1]; 0.1 µg/mL (≈ 0.313 µM) against Klebsiella pneumoniae [4]; 0.39 µg/mL (≈ 1.22 µM) in the test with Pseudomonas aeruginosa [6] (setting [27]); 0.39 µg/mL (≈ 1.22 µM) in the test on Pseudomonas aeruginosa [25]; 3.1 µg/mL (≈ 9.71 µM) in the test on Streptococcus pyogenes [8] (setting [28]). Also, the MIC with Staphylococcus aureus [23] (setting [32]) was 0.78 µg/mL (≈ 2.44 µM); with Enterococcus faecium [10] (setting [29]) it was 0.78 µg/mL (≈ 2.44 µM); in test [11], 1.56 µg/mL (≈ 4.89 µM); in the test on Staphylococcus aureus [12] (setting [30]) it was 0.78 µg/mL (≈ 2.44 µM); with Acinetobacter [13] it was 6.2 µg/mL (≈ 19.4 µM). The figures for the Ki in the test with Escherichia coli [2] (Escherichia coli) and with Micrococcus luteus [5] (Micrococcus luteus) were 1 µg/mL (≈ 3.13 µM) and 72 µg/mL (≈ 225 µM), respectively.
